From ChEMBL document CHEMBL1133353, “Structural analogues of some highly active non-competitive AMPA antagonists” (Bioorg Med Chem Lett, 2000)

Experiments:
Mus musculus [1] = experiment: Anticonvulsant activity of compound, administered perorally in mice was evaluated using maximal electroshock seizure model; type: functional; conditions: po
Procedure, shortened: (§1)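 Mice were dosed orally 60 min before maximal electroshock, using 10 mice per dose at 3–4 doses. ED50 was calculated by the Litchfield–Wilcoxon method.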

Mus musculus [2] = experiment: No behavioral change was observed after the peroral administration of compound in mice; type: functional
Gallus gallus [3] = species on record: Gallus gallus; experiment: Compound was examined in vitro for inhibition of AMPA (5 uM) evoked spreading depression in isolated retina prepared from young chicken; type: functional
Procedure, shortened: (§2)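 Each compound was first screened at 20 µM in 6 retina preparations. Below 40% inhibition was recorded as IC50 >20 µM, and 40–60% as ~20 µM. Above 60%, IC50 was determined from 3–5 concentrations with 6 retinas per concentration.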

Mus musculus [4] = experiment: No behavioral change was observed after the intraperitoneal administration of compound in mice; type: functional
Mus musculus [5] = experiment: Muscle relaxant activity of compound, administered intraperitoneally in mice was evaluated using inclined screen test; type: functional; conditions: ip
Procedure, shortened: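 Inclined screen test for muscle relaxation in mice, with compound given ip 30 min before testing; 10 mice per dose at 3–4 doses. ED50 was derived by the Litchfield–Wilcoxon method.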

Mus musculus [6] = experiment: Increase of spontaneous motor activity, ataxy, stereotypia, licking, muscle rigidity was observed after the peroral administration of compound in mice; type: functional
Mus musculus [7] = experiment: Increase of spontaneous motor activity, ataxy, stereotypia, licking, muscle rigidity was observed after the intraperitoneal administration of compound in mice; type: functional
Mus musculus [8] = experiment: Anticonvulsant activity of compound, administered perorally in mice was evaluated using maximal electroshock seizure model; values ranges from (40.5-54.7); type: functional; conditions: po; procedure, shortened: as §1
Gallus gallus [9] = species on record: Gallus gallus; experiment: Compound was examined in vitro for inhibition of kainate (5 uM) evoked spreading depression in isolated retina prepared from young chicken; type: functional; procedure, shortened: as §2
Mus musculus [10] = experiment: Loss of righting reflex was observed after the intraperitoneal administration of compound in mice; type: functional
Rattus norvegicus [11] = species on record: Rattus norvegicus; experiment: (§3) Compound was tested for inhibition of whole cell current induced […]; type: functional
Procedure, shortened: (§4)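 Patch-clamp whole-cell currents evoked by 5 µM AMPA; inhibition reported as IC50 or as percent inhibition at 5 µM compound.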

Mus musculus [12] = experiment: Loss of righting reflex was observed after the peroral administration of compound in mice; type: functional
Mus musculus [13] = experiment: Anticonvulsant activity of compound, administered perorally in mice was evaluated using maximal metrazole seizure model; type: functional; conditions: po
Procedure, shortened: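 Oral dosing in mice 60 min before 130 mg/kg metrazole ip, with lethality as the endpoint; 10 mice per dose at 3–4 doses. ED50 was obtained by the Litchfield–Wilcoxon method.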

Mus musculus [14] = experiment: Decrease of spontaneous motor activity, ataxy, mild muscle relaxation was observed after the peroral administration of compound in mice; type: functional
Mus musculus [15] = experiment: Decrease of spontaneous motor activity, ataxy, mild muscle relaxation was observed after the intraperitoneal administration of compound in mice; type: functional
Mus musculus [16] = experiment: Adynamia was observed after the peroral administration of compound in mice; type: functional
Mus musculus [17] = experiment: Adynamia was observed after the intraperitoneal administration of compound in mice; type: functional
Rattus norvegicus [18] = species on record: Rattus norvegicus; experiment: as §3; type: functional, cell-based; procedure, shortened: as §4

Structure (SMILES) | ED50 (Mus musculus [1]) | IC50 (Gallus gallus [3]) | ED50 (Mus musculus [5]) | IC50 (Gallus gallus [9]) | Dose (Mus musculus [10]) | Dose (Mus musculus [12]) | ED50 (Mus musculus [13]) | other results
CCCCC(=O)N1CC(C)c2cc3c(cc2C(c2ccc(N)cc2)=N1)OCO3 (stereo not drawn) | > 100 mg/kg | > 20 µM | > 200 mg/kg | – | – | – | – | Dose (Mus musculus [2]): 200 mg/kg; Dose (Mus musculus [4]): 100 mg/kg
CC1CNN=C(c2ccc(N)cc2)c2cc3c(cc21)OCO3 (stereo not drawn) | – | – | 100 mg/kg | – | – | – | – | Dose (Mus musculus [6]): 200 mg/kg; Dose (Mus musculus [7]): 100 mg/kg; ED50 (Mus musculus [8]): 47.1 mg/kg
CNC(=O)N1CC(C)c2cc3c(cc2C(c2ccc(N)cc2)=N1)OCO3 (stereo not drawn) | 48.8 mg/kg | 15.6 µM | 55.9 mg/kg | 20 µM | 100 mg/kg | 200 mg/kg | 67.6 mg/kg | Inhibition (Rattus norvegicus [11]): 52.7%
CC1CN(C(=O)C2CC2)N=C(c2ccc(N)cc2)c2cc3c(cc21)OCO3 (stereo not drawn) | > 100 mg/kg | > 20 µM | > 200 mg/kg | – | – | – | – | Dose (Mus musculus [2]): 200 mg/kg; Dose (Mus musculus [4]): 100 mg/kg
CC1CN(c2ccccn2)N=C(c2ccc(N)cc2)c2cc3c(cc21)OCO3 (stereo not drawn) | > 100 mg/kg | > 20 µM | > 200 mg/kg | – | – | – | – | Dose (Mus musculus [14]): 200 mg/kg; Dose (Mus musculus [15]): 100 mg/kg
CC(=O)N1CC(C)c2cc3c(cc2C(c2ccc(N)cc2)=N1)OCO3 (stereo not drawn) | 69.3 mg/kg | 20 µM | 95.3 mg/kg | 3.4 µM | – | – | 135 mg/kg | Dose (Mus musculus [16]): 200 mg/kg; Dose (Mus musculus [17]): 100 mg/kg; Inhibition (Rattus norvegicus [11]): 54%
CC1=NN=C(c2ccc(N)cc2)c2cc3c(cc2C1)OCO3 [GYKI-52466] | 37.4 mg/kg | 6.3 µM | – | 9.5 µM | 100 mg/kg | 200 mg/kg | 120 mg/kg | IC50 (Rattus norvegicus [18]): 9.9 µM
CC(=O)N1N=C(c2ccc(N)cc2)c2cc3c(cc2C[C@H]1C)OCO3 [TALAMPANEL] | 8.6 mg/kg | 1.7 µM | – | 2.6 µM | 100 mg/kg | 200 mg/kg | – | IC50 (Rattus norvegicus [18]): 2.5 µM
